Screens (PubChem BioAssay)
This is a sample that favours compounds with a hit; in the whole collection about 2.6% have one here.
SIAE inh = inhibitors of human sialic acid acetylesterase SIAE; Q9HAT2; 0.69% of 370,000 active; AID 1053197; inhibition, % at 9.66 µM; SIAE FP-Rh probe binding, fluorescence polarization;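 active = inhibition above a cutoff: mean of compounds within the control limits plus 3 SD of those, cut at about 17% in these data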;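 also: 0% = plate median of compound wells and 100% = probe without SIAE protein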
HTRA1 inh = inhibitors of human serine peptidase HTRA1; recombinant HTRA1, FP-rhodamine activity-based probe, fluorescence polarization; 0.5% of 340,000 active; inhibition, % at 5.96 µM; AID 504803; in the data active = inhibition above about 36%;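 also: 0% = enzyme with DMSO and 100% = wells lacking enzyme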
Target sequence (Q92743 whole entry, looked up): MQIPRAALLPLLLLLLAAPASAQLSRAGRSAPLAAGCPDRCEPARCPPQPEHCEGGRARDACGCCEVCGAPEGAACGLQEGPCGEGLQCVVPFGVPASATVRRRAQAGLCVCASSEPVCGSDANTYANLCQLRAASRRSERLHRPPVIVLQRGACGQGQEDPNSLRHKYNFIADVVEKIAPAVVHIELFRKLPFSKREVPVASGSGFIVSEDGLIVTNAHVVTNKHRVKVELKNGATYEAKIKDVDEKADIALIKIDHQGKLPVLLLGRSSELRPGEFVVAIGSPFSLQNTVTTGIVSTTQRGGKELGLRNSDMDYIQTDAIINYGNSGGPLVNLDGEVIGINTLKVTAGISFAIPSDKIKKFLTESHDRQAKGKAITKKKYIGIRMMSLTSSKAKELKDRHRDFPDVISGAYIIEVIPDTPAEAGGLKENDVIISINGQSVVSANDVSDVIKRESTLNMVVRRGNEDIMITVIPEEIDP
PRMT1 FP inh = inhibitors of human PRMT1. Q99873. recombinant PRMT1, activity-based probe fluorescence polarization. inhibition, % at 2.79 µM. 1.3% of 370,000 active. AID 652257;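 active = inhibition above about 21% made by adding two undisclosed values, limit read from the data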
TCR-CD3 inh = human TCR-CD3 binding inhibition | 0.37% of 360,000 active | inhibition, % at 9.4 µM | TAMRA-labeled TCR probe fluorescence, biochemical; in the data active = inhibition above about 19%;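 also: recombinant mutant TCR 2C K166C tagged with TAMRA read by polarization; 0% = receptor in buffer alone and 100% = receptor with positive control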
ABHD4 inh = ABHD4 (mouse) inhibition, primary FP screen. inhibition, % at 8.92 µM. 0.54% of 370,000 active. Q8VD66. purified mABHD4, FP-Rh probe fluorescence polarization;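 active = inhibition exceeding the mean over every tested compound plus 3 SD, cut at about 30% in these data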;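 also: 0% = plate median of compound wells and 100% = S159A mutant with DMSO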
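System: mouse ABHD4 enzyme, wild type / Medium: HEPES pH 7.0, NaCl, Pluronic buffer / Reagent: FP-Rh activity-based fluorescent probe / Control set: S159A mutant high control, sample median low control / Detection: fluorescence polarization with parallel and perpendicular emission, 525/598 nm / Schedule: 45 min + 60 min at 25 °C / Compound dosing: 8.92 µM, single dose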
PRMT1 inh conf = PRMT1 (human) inhibition, FP confirmation. 42% of 3,300 active. AID 687036. shares compounds with PRMT1 FP inh. recombinant His-PRMT1, activity-based probe fluorescence polarization. inhibition, % at 2.79 µM;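 active = mean inhibition across replicates above the hit cutoff derived for the earlier primary screen, cut at about 22% in these data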
* = called active by the depositor; . = no result given.

SMILES | SIAE inh | HTRA1 inh | PRMT1 FP inh | TCR-CD3 inh | ABHD4 inh | PRMT1 inh conf
COc1ccc(CN2C(=O)CSCCC2(C)c2nnnn2-c2c(C)cccc2C)cc1 (stereo not given) | 2.8 | . | 3.1 | . | 6.5 | .
CCOc1ccc(NC(=O)CSc2nnc(-c3n[nH]c4c3CCC4)n2N)cc1 | 3.2 | . | 2.1 | . | 0.7 | .
COc1ccc(C(=O)CC(Sc2ccccc2N)c2ccc(OC)cc2)cc1 (stereo not given) | 0.2 | -14.4 | 58.7* | -9.0 | 2.7 | 29.2*
C=CCN1C(C(=O)OCC)CSCCS1(=O)=O (stereo not given) | -6.6 | . | 0.2 | 0.7 | -1.8 | .
CCn1c(=O)n(CC)c2cc(N3CCCC3)c(NC(=O)c3c(F)cccc3F)cc21 | 8.3 | 2.6 | 9.8 | 5.2 | 15.6 | .
CCOC(=O)c1c(-c2ccc(C)o2)csc1NC(=O)CN1CCN(CC)CC1 | 2.5 | -9.8 | 78.6* | 0.4 | 1.9 | 2.9
CCOC(=O)C1=NOC(C(=O)NCCO)(C(=O)C2CC2)C1 (stereo not given) | 2.3 | . | 5.3 | . | -3.3 | .
COc1c(F)c(F)c(C(=O)Nc2ccc(-c3nc4ccccc4[nH]3)cc2)c(F)c1F | 1.9 | -1.5 | -1.1 | 1.5 | 4.0 | .
Cc1cc(N)c(NC2=CC(=O)CC(C)(C)C2)cc1C | 1.2 | -1.2 | 27.0* | -4.2 | 6.6 | -1.2
CCN(CC)c1nc(C)nc2c1nnn2Cc1ccccc1 | 13.8 | . | -1.8 | . | -0.9 | .
O=C(C1CCCN1S(=O)(=O)c1ccc(Br)s1)N1CCN(c2ccccc2)CC1 (stereo not given) | -1.1 | . | 7.3 | . | 6.7 | .
CCCN=Cc1sc2ccc(OCC)cc2c1O | -0.3 | 7.8 | 88.0* | -7.7 | 1.1 | 28.7*
COc1ccc(O)c(/C=c2/sc3nc4cc(C)c(C)cc4n3c2=O)c1 | -58.5 | -56.5 | 39.5* | 5.7 | 8.6 | 69.5*
CC(C)NC(=S)NNc1nc2ccccc2s1 | 0.3 | -2.9 | 59.8* | -2.9 | 9.8 | 56.9*
C#CCNC(=O)C[C@@H]1C(=O)N2CCCC3=C2[C@@]1(C(=O)OCC)CCC3 | -5.0 | . | 5.7 | . | -6.9 | .
C[C@H]1[C@@H](NCc2ccccc2)CC[C@@]23CCCN2C(=O)CCC[C@@H]13 | -1.1 | . | -0.5 | . | 0.1 | .
O=C(O)c1ccc(-c2ccco2)n1Cc1ccccc1 | -3.9 | 2.0 | 29.2* | -4.4 | 1.7 | 6.2
COc1ccc(CCN2C(=O)CC(NCCc3ccc(S(N)(=O)=O)cc3)C2=O)cc1OC (stereo not given) | 7.4 | 0.8 | 41.5* | 5.0 | -2.9 | 1.4
CCCOc1ccccc1NC(=O)/C=C/C(N)=O | -3.5 | 1.5 | 58.9* | 3.1 | 6.9 | 35.7*
Cc1c(Cl)cccc1NC(=O)CSC(N)=O | -6.4 | 6.6 | 31.0* | 0.3 | -2.2 | 96.2*
CN(C)S(=O)(=O)c1cccc(-n2sc3ccccc3c2=O)c1 | -16.4 | -8.6 | 101.5* | 6.1 | -40.9 | 94.8*
CCOC(=O)C1=C(C)N=c2sc(=Cc3ccc(OCC(=O)O)cc3)c(=O)n2C1c1ccc(Cl)cc1 (stereo not given) | -31.6 | . | 41.6* | -1.0 | -66.4 | 13.2
CCOC(=O)[C@@]12CN(C(=O)OC(C)(C)C)CC=C1N(Cc1ccc(OC)cc1)C(=O)[C@H]2CC(=O)N1CCCC1 | -4.9 | . | 4.8 | . | 4.9 | .
COc1cc2c(cc1OC)C(c1ccccc1O)N(C1CC(=O)N(c3ccccc3)C1=O)CC2 (stereo not given) | -5.3 | -9.2 | 83.4* | -4.5 | -11.2 | 18.6
Cc1cc(C)nc(Sc2nc(Cl)nc(N(c3ccccc3)c3ccccc3)n2)n1 | 2.1 | 1.3 | 58.9* | -6.5 | -16.1 | 9.9
SMILES | SIAE inh | HTRA1 inh | PRMT1 FP inh | TCR-CD3 inh | ABHD4 inh | PRMT1 inh conf
O=C(Nc1ccccc1Oc1ccccc1)NC1CCCCN(Cc2ccc(Cl)cc2)C1=O (stereo not given) | -4.5 | . | 0.2 | . | 3.5 | .
CC(C)C1Cc2c(C#N)c(N)sc(=S)c2CO1 (stereo not given) | 0.5 | 5.6 | 48.3* | -4.0 | 7.6 | 10.4
Cc1ccc(C(=O)CCS(=O)(=O)c2ccc(F)cc2)cc1 | 5.9 | -1.3 | 28.8* | -1.9 | -3.4 | 26.5*
O=c1c2ccccc2nnn1CSc1nc2ccccc2c(=O)n1CCCO | -7.1 | -2.3 | 25.1* | -4.9 | -0.1 | -0.1
CCCCc1c(O)nc(SCC(=O)c2ccccc2)[nH]c1=O | 0.6 | -3.0 | 40.0* | -4.3 | 3.2 | 37.6*
CC(C)Oc1cccc(-c2n[nH]c(=S)n2N=Cc2ccc(O)cc2O)c1 | -1.9 | . | 37.2* | . | 13.2 | 17.6
Cc1ccc2c(CC(=O)N(C)c3c(N)n(Cc4ccccc4)c(=O)[nH]c3=O)coc2c1 | 0.2 | 4.1 | 94.1* | 7.8 | -0.9 | -2.0
Cc1ccc(NC(=O)CSc2nc(N)cc(=O)[nH]2)cc1S(=O)(=O)N1CCCCC1 | -3.1 | 1.9 | 43.9* | -0.1 | -13.5 | -0.4
O=C(Cn1nnc(-c2ccc(N3CCOCC3)cc2)n1)c1cccc(F)c1 | -2.1 | . | 4.2 | . | 0.6 | .
CC1CCN(C(=O)COC(=O)/C=C/c2ccc(Br)o2)CC1 | 2.8 | 13.6 | 36.4* | -1.6 | 5.6 | 10.8
Cc1cc2cc(C=C(C#N)C#N)c(Cl)nc2cc1C | 0.4 | -0.7 | 85.8* | 9.2 | 8.0 | 8.1
CCOC(=O)c1c(-c2ccc(C)o2)csc1NC(=O)CN1CCC(C(N)=O)CC1 | -3.4 | -6.9 | 14.4 | -2.7 | 2.6 | .
Cc1ccc2c(c1)-c1ccccc1S(=O)(=O)N2 | -0.8 | -2.7 | -0.5 | 2.4 | 5.7 | .
Cc1cc(C)c(Nc2n[nH]c(=S)s2)cc1C | 9.2 | 5.6 | 46.8* | 0.3 | 7.9 | 22.5*
CSCCCNC(=O)Cn1nc(Cc2ccncc2)c2ccccc2c1=O | 0.3 | . | 1.3 | . | -4.3 | .
Nc1[nH]c(C(=O)c2ccc(Br)cc2)c(-c2ccc(Br)cc2)c1C(=O)N1CCCCC1 | -12.5 | . | 0.7 | . | -70.7 | .
Cc1ccccc1NC(=O)Cc1nc(COC(=O)c2cc(Br)ccc2O)cs1 | -5.4 | -1.2 | 4.8 | 7.8 | 17.7 | .
CCN(CC)C(=S)SCC(=O)Nc1ccc(S(N)(=O)=O)cc1 | 0.2 | 3.2 | -4.2 | 4.9 | -2.6 | .
CC(=O)NC(c1ccco1)c1ccc2cccnc2c1O (stereo not given) | . | 19.1 | . | . | . | .
Cc1cc(Br)cn2c(Cc3ccccc3C(F)(F)F)c(-c3ccccc3)nc12 | -3.7 | . | -0.3 | -0.5 | -5.6 | .
CC(=O)Nc1ccc2cc3ccc(NC(C)=O)cc3nc2c1 | -7.0 | 8.5 | 37.0* | -5.4 | 4.6 | 21.8*
Cc1nc(N2CCN(C(=O)COc3ccccc3C)CC2)c2c3c(sc2n1)CCCC3 | 1.4 | . | -0.3 | . | -1.5 | .
O=[N+]([O-])c1cc(Cl)cc(/C=N\Nc2ccccn2)c1O | 15.9 | 30.9 | -1.0 | 0.1 | 21.0 | .
